We go through 29 compounds from ChEMBL document CHEMBL1134334, “3-Aryl[1,2,4]triazino[4,3-a]benzimidazol-4(10H)-ones: a new class of selective A1 adenosine receptor antagonists” (J Med Chem, 2001).

Assay [1] concerns the target T1, Adenosine receptor A1 (Bos taurus, UniProt P28190).
T1 sequence (P28190 whole entry): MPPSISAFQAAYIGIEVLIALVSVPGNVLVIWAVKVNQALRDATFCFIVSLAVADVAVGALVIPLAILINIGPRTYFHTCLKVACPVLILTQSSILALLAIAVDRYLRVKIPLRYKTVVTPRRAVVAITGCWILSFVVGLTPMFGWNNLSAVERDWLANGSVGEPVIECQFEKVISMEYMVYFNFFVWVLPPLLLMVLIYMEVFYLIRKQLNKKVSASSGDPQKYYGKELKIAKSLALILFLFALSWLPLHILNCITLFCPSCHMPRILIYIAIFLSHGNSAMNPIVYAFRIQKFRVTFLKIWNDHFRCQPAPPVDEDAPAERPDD
Description: Displacement of [3H]CHA from adenosine A1 receptors was determined in bovine cortical membranes. The class given is cell membranes. Summed up: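 A1 affinity measured by displacement of [3H]CHA (31 Ci/mmol) from bovine cortical membranes. Compounds in DMSO, final ≤2%. At least six concentrations spanning 3 orders of magnitude were used. Ki is the mean ± SEM of four separate assays, each run in triplicate.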
Background: Displacement assays read how much labelled ligand stays bound in the presence of the test substance.

Assay [2] concerns the target T1, Adenosine receptor A1. In words: Intrinsic activity towards Adenosine A1 receptor using [3H]DPCPX from bovine cortical membranes without GTP. A digest of the protocol:
(§1)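 A1 binding in bovine cortical membranes with [3H]DPCPX as radioligand. Run with 1 mM GTP and without GTP, and the GTP shift was taken from comparing the two conditions. Compounds in DMSO, final ≤2%.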

Assay [3] addresses T1, Adenosine receptor A1. In words: Intrinsic activity towards Adenosine A1 receptor as displacement of [3H]DPCPX from bovine cortical membranes with 1 mM GTP. Summed up: as §1
Assay [4] has as its target T2, Adenosine receptor A1 (Bos taurus) (UniProt P28190).
T2 sequence (whole entry): T1 sequence (P28190 whole entry)
Description: Displacement of [3H]CHA from adenosine A1 receptor in bovine cortical membrane at 10 uM. The class given is cell membranes. Summed up: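 Competition against [3H]CHA (31 Ci/mmol) for A1 sites in bovine cortical membranes. Compounds dissolved in DMSO, final DMSO ≤2%.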

Assay [5] has as its system Adenosine receptor A2a (Bos taurus). In words: Displacement of [3H]-CGS- 21680 from adenosine A2a receptor in bovine striatal membrane at 10 uM. As to conditions: Striatum.
In assay [6] the target is Adenosine receptor A2a (Bos taurus). In words: Displacement of [3H]-CGS- 21680 from adenosine A2a receptor of bovine striatal membrane.
Assay [7] concerns the target T1, Adenosine receptor A1. Description: Intrinsic activity towards Adenosine A1 receptor as displacement of [3H]DPCPX from bovine cortical membranes without GTP. Summed up: as §1
Assay [8] has as its target T2, Adenosine receptor A1 (Bos taurus). In words: GTP shift for Adenosine A1 receptor. The class given is functional. A digest of the protocol: as §1
Assay [9] concerns Adenosine receptor A3 (Bos taurus). In words: Displacement of [125 I]AB-MECA from adenosine A3 receptor in bovine cortical membranes at 1 uM.

SMILES strings stand for the structures.

In assay [1], `Oc1c(-c2ccco2)nnc2nc3ccccc3n12` came in with a Ki of 261 nM.

Regarding `Oc1c(-c2ccccc2)nnc2nc3ccccc3n12`, the Ki in assay [2] came to 141 nM; in assay [3], 197 nM; in [1], 85 nM.

Consider `Oc1c(-c2ccc(Cl)cc2)nnc2nc3ccccc3n12`, for which the figures for the inhibition in assay [4] and in [5] were 44% and 8%, respectively.

Compound `O=c1c(-c2ccco2)nnc2n(-c3ccccc3)c3ccccc3n12` showed a Ki in assay [1] of 315 nM.

Consider `Cn1c2ccccc2n2c(=O)c(-c3cccs3)nnc12`, for which the Ki in assay [1] amounted to 233 nM. The compound further came in with an inhibition in assay [5] of 19%.

The compound `COc1ccc(-c2nnc3nc4ccccc4n3c2O)cc1OC` returned a Ki in assay [1] of 1780 nM. Also, the inhibition in assay [5] came to 35%.

Compound `Cn1c2ccccc2n2c(=O)c(-c3ccc(O)c(O)c3)nnc12` gave a Ki in [1] of 459 nM.

Consider `Cn1c2ccccc2n2c(=O)c(-c3ccco3)nnc12`, for which the values for the Ki in assay [1] and in [6] were 813 nM and 6.3 µM, respectively.

Compound `COc1ccc(-c2nnc3n(C)c4ccccc4n3c2=O)cc1` registered a Ki in [1] of 2050 nM. The compound also returned an inhibition in [5] of 7%.

With `COc1ccc(-c2nnc3n(C)c4ccccc4n3c2=O)cc1OC`, the inhibition in assay [4] amounted to 24%; in [5] it was 18%.

On to `O=c1c(-c2ccccc2)nnc2n(-c3ccccc3)c3ccccc3n12`, for which the Ki in [3] worked out at 25 nM; in assay [7], 24.7 nM; in assay [1] it was 18 nM.

On to `O=c1c(-c2ccccc2)nnc2n(Cc3ccccc3)c3ccccc3n12`, for which the values for the Ki in assay [3], in assay [7] and in [1] were 184 nM, 240 nM and 274 nM, respectively.

`Cn1c2ccccc2n2c(=O)cnnc12`: the inhibition was determined as 0% in [4] and 8% in assay [5].

With `Cn1c2ccccc2n2c(=O)c(-c3ccccc3)nnc12`, the Ki in assay [3] is 119 nM; in assay [7], 93.1 nM; in assay [1], 63 nM. In addition, the inhibition in assay [5] was determined as 25%; in assay [9], 0%. In [8], the GTP shift is 1.3.

Take `O=c1c(-c2ccc(O)cc2)nnc2n(Cc3ccccc3)c3ccccc3n12`: the Ki in assay [1] was 344 nM.

For the compound `O=c1c(-c2ccco2)nnc2n(Cc3ccccc3)c3ccccc3n12`, the Ki in assay [1] came out at 990 nM; in assay [6], 1.24 µM.

For the compound `Cc1nnc2nc3ccccc3n2c1O`, in assay [1], the Ki came out at 3900 nM. Further, the inhibition in assay [5] worked out at 39%.

Consider `Oc1ccc(-c2nnc3nc4ccccc4n3c2O)cc1O`, for which the figures for the Ki in [1] and in assay [6] were 470 nM and 3.5 µM, respectively.

On to `Oc1c(-c2cccs2)nnc2nc3ccccc3n12`, for which the Ki in assay [1] is 293 nM.

Regarding `Cc1nnc2n(C)c3ccccc3n2c1=O`, the inhibition was 46% in assay [4] and 0% in assay [5].

Compound `O=c1c(-c2ccsc2)nnc2n(Cc3ccccc3)c3ccccc3n12` gave a Ki in assay [1] of 446 nM. In assay [5], this compound registered an inhibition of 60%.

In assay [1], `Oc1ccc(-c2nnc3nc4ccccc4n3c2O)cc1` returned a Ki of 249 nM.

Regarding `Oc1cnnc2nc3ccccc3n12`, the inhibition in assay [4] is 34%; in assay [5], 0%.

`COc1ccc(-c2nnc3nc4ccccc4n3c2O)cc1`: the values for the inhibition in [4] and in [5] were 30% and 16%, respectively.

With `Cn1c2ccccc2n2c(=O)c(-c3ccc(O)cc3)nnc12`, the Ki in assay [1] was determined as 206 nM. The compound also showed an inhibition in assay [5] of 43%.

As for `C[C@H](Cc1ccccc1)Nc1ncnc2c1ncn2[C@@H]1O[C@H](CO)[C@@H](O)[C@H]1O` [(R)-PIA], the Ki in [3] was 19.9 nM; in assay [7], 4.2 nM.

Regarding `Oc1c(-c2ccsc2)nnc2nc3ccccc3n12`, the Ki in assay [1] was determined as 119 nM; in [6], 5 µM.

For the compound `Cn1c2ccccc2n2c(=O)c(-c3ccc(Cl)cc3)nnc12`, the inhibition in [4] came to 66%; in assay [5], 0%.

Regarding `Cn1c2ccccc2n2c(=O)c(-c3ccsc3)nnc12`, in assay [1], the Ki was determined as 78 nM. Moreover, in assay [5], the inhibition was found to be 55%.

A word on the Ki: it is the equilibrium dissociation constant of an inhibitor or competing ligand from its target. A higher Ki goes with weaker binding. Usually inhibition stands for how much of the control response was suppressed. Low values mean a response near the control, high ones a response far below the control.
